# Results from paper PMC4514009 (Journal of Radioanalytical and Nuclear Chemistry, 2010).
# Test system: NMDAR
# Experiment: Autoradiography of NMDAR in vitro by storage phosphor imaging
# Type: binding, Sprague–Dawley (SD) rat
# Settings: EB 0.3 mg pretreatment of slides
# In short: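 Sagittal brain sections from one healthy Sprague–Dawley rat (290 g) were fixed and air-dried, then shaken 30 min at room temperature in 50 mM Tris–HCl (pH 7.4) with 120 mM NaCl. EB 0.3 mg (60 μL) or saline was applied to the slides, which were preincubated 30 min at room temperature, then incubated with the radiotracer. They were washed three times for 30 min in ice-cold Tris–HCl and exposed 30 min to a phosphor screen. DLU mm−2 were read by ROI, and hippocampus/thalamus ratios were taken per section.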
compound,measurement,value
"O=c1c2ccccc2[se]n1-c1ccccc1 [EB, Ebselen]",effect on accumulation of ^99mTc-PQQ in hippocampus and cortex,can be inhibited
